From PubChem BioAssay AID720574 (Broad Institute, 2013)
Among all 96,000 compounds or so, about 140 (0.15%) were called active.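 Rule for the calls: active = mean replicate inhibition above about 25%, with at least 55% of replicates also reaching it (limit read from the data, passing the limit was not always enough); inconclusive = only one of those two conditions met; inactive = neither condition met.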 Shown is part of a subset that was picked to be rich in actives.

molecular target: Lysine-specific demethylase 4C (Homo sapiens) (UniProt Q9H3R0); assay: KDM4C H3K9me3 demethylation inhibition – biochemical, single concentration HTS, primary screen (AID 720574); conditions: GST-KDM4C 2-372, H3K9me3 peptide, LANCE TR-FRET; at 12.5 µM; active compounds read high
Procedure, shortened: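 Compound: one test concentration per compound; Material: GST-GASC-1 enzyme fragment 2-372; Amount: GASC-1 enzyme at 10 nM final in reaction; Also added: H3K9me3 peptide substrate, Fe(II), 2-oxoglutarate; Technique: LANCE TR-FRET; Times: 30 min demethylation and 1 h detection at room temperature.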

Lysine-specific demethylase 4C (Homo sapiens), sequence (Q9H3R0 2-372 limits assumed): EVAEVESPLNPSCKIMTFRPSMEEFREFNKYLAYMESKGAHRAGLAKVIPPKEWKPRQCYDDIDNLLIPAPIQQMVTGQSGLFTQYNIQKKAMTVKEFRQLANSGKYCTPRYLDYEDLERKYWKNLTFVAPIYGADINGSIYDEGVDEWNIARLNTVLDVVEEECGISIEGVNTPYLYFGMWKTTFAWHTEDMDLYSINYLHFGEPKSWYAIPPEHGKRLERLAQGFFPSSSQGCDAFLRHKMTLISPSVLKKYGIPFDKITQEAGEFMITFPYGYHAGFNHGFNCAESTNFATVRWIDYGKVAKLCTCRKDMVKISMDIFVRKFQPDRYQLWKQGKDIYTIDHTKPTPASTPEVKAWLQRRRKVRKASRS

inhibition, inactive:
CCC(=O)Nc1ccc2c(c1)C(=O)N(C)[C@@H]1CC[C@H](CC(=O)NCc3ccccc3)O[C@H]1CO2 1.95%
C[C@H](CO)N1C[C@H](C)[C@@H](CN(C)S(=O)(=O)c2ccccc2)OCCCC[C@H](C)Oc2ccc(NC(=O)NC3CCCCC3)cc2C1=O 0.616%
CCCN1[C@@H]2c3ccc(-c4ccccc4OC)c(=O)n3C[C@H]1[C@H](CO)[C@H]2C(=O)NCc1ccccn1 0.442%
COc1ccc2c3c(n(C)c2c1)[C@@H](CO)N(C(=O)CN1CCOCC1)CC31CN(C(=O)CC2CC2)C1 -1.48%
CC(C)NC(=O)N1C[C@@H]2[C@H](c3ccccc31)[C@@H](CO)N2Cc1ccc(Cl)cc1 1.62%
CO[C@@H]1CN(C)C(=O)c2cc(NC(=O)Nc3ccccc3F)ccc2OC[C@H](C)NC[C@H]1C 0.557%
CCC(=O)Nc1ccc2c(c1)C(=O)N(C)C[C@H](OC)[C@H](C)CN(CCC(F)(F)F)[C@H](C)CO2 -0.234%
COc1ccc(S(=O)(=O)N[C@@H]2CC[C@@H](CC(=O)N3CCC(Cc4ccccc4)CC3)O[C@@H]2CO)cc1 -0.232%
O=C(NCC[C@H]1CC[C@H](NS(=O)(=O)c2ccccc2)[C@H](CO)O1)c1cc(Cl)cc(Cl)c1 -1.8%
C[C@H]1CCCCO[C@H](CN(C)C(=O)Nc2ccc(F)cc2)[C@@H](C)CN([C@@H](C)CO)C(=O)c2cc(NC(=O)CCC(F)(F)F)ccc2O1 1.63%
O=C(Cc1ccccn1)N1CC(=O)N2[C@H](C1)[C@@H](c1ccc(-c3ccccc3)cc1)[C@@H]2CO 1.11%
CO[C@H]1CN(C)C(=O)c2ccc(NC(C)=O)cc2OC[C@@H](C)N(C(=O)CN(C)C)C[C@@H]1C -0.377%
CC(C)NC(=O)N[C@@H]1CC[C@@H](CCNS(=O)(=O)Cc2ccccc2)O[C@@H]1CO -0.501%
CC=Cc1ccc2n(c1=O)C[C@@H]1[C@@H](CO)[C@H](C(=O)N[C@H](C)c3ccccc3)N(C(=O)c3cnccn3)[C@H]21 (mixture of isomers) 0.423%
CCC(=O)Nc1ccc2c(c1)C(=O)N(C)[C@H]1CC[C@H](CC(=O)NCCOC)O[C@@H]1CO2 1.02%
COc1ccc2c3c(n(C)c2c1)[C@@H](CO)N(C(=O)Nc1ccc(F)cc1)CC31CCN(C(=O)c2cccnc2)CC1 -1.49%
CCCNC(=O)N(C)C[C@H]1Oc2cc(C#C[C@@H](C)O)ccc2S(=O)(=O)N([C@H](C)CO)C[C@H]1C 7.38%
COc1cccc(S(=O)(=O)N[C@@H]2C=C[C@H](CC(=O)NC3CCC3)O[C@@H]2CO)c1 -0.615%
CO[C@H]1CN(C)C(=O)c2ccc(NS(=O)(=O)c3ccccc3)cc2OC[C@@H](C)N(Cc2nccs2)C[C@@H]1C 0.175%
O=C(c1ccc2c(c1)OCO2)N1CC(=O)N2[C@H](C1)[C@@H](c1ccc(C#Cc3ccccc3)cc1)[C@@H]2CO -2.3%
COC(=O)C[C@H]1CC[C@H]2[C@@H](COc3ccc(NC(=O)Nc4cccc(F)c4)cc3C(=O)N2C)O1 -1.5%
C/C=C/c1ccc([C@@H]2[C@@H](CO)N(C(=O)CN(C)C)C23CN(C(=O)C2CCCC2)C3)cc1 0.163%
CCCNC(=O)C[C@@H]1CC[C@H]2[C@H](COc3ccc(NC(=O)CCC)cc3C(=O)N2C)O1 1.75%
COc1ccccc1C(=O)Nc1ccc2c(c1)OC[C@@H](C)NC[C@H](C)[C@@H](OC)CN(C)C2=O -1.47%
O=C(C[C@H]1CC[C@@H]2[C@H](COC[C@H](O)CN2Cc2ccccc2F)O1)NC1CCC1 1.48%
Cn1cnc(CCNC(=O)C[C@@H]2CC[C@H]3[C@@H](COC[C@@H](O)CN3C(=O)Nc3ccc(Cl)cc3)O2)c1 -0.915%
CCC(=O)N1[C@@H](CO)[C@@H](c2ccccc2)C12CN(C(=O)Cc1ccccc1)C2 7.87%
CN(C)C(=O)C[C@@H]1C[C@@H]2c3cc(NC(=O)NC4CCCCC4)ccc3O[C@@H]2[C@H](CO)O1 -1.19%
CCC(=O)N1[C@H](C(=O)OC)[C@@H](CO)[C@@H]2Cn3c(ccc(-c4cccc(F)c4)c3=O)[C@@H]21 1.8%
CO[C@H]1CN(C)C(=O)c2ccc(NC(=O)NC(C)C)cc2OC[C@@H](C)N(C(=O)CN(C)C)C[C@H]1C 0.223%
CN1CCN(C(=O)C[C@@H]2CC[C@@H]3[C@@H](COc4ccc(NC(=O)c5ccc(F)c(F)c5)cc4C(=O)N3C)O2)CC1 -0.587%
CN1C(=O)c2cc(NC(=O)C3CCC3)ccc2OC[C@@H]2O[C@@H](CC(=O)NCc3ccccc3F)CC[C@@H]21 -1.68%
COc1ccc(CN(C)C[C@@H]2Oc3ccc(NC(=O)Nc4ccc(F)cc4)cc3CC(=O)N([C@@H](C)CO)C[C@H]2C)cc1 -0.133%
CCCC#Cc1ccc([C@@H]2[C@@H](CO)N3C(=O)CN(C(=O)Nc4ccc(F)cc4)C[C@@H]23)cc1 -0.912%
CCC(=O)Nc1ccc2c(c1)C(=O)N(C)C[C@@H](OC)[C@H](C)CN(Cc1cccnc1)[C@@H](C)CO2 -0.624%
Cc1cccc(S(=O)(=O)N2C[C@@H](O)COC[C@H]3O[C@H](CC(=O)N4CCN(C)CC4)CC[C@@H]32)c1 -1%
CN(C)CC(=O)N[C@@H]1CC[C@@H](CCn2cc(C3CC3)nn2)O[C@H]1CO -0.3%
C/C=C/c1ccccc1[C@@H]1[C@@H](C#N)N(C(=O)Cc2ccccn2)[C@H]1CO 0.483%
Cc1noc(C)c1S(=O)(=O)N(C)C[C@H]1OCCCC[C@H](C)Oc2ccc(NS(=O)(=O)c3ccccc3)cc2C(=O)N([C@H](C)CO)C[C@@H]1C -0.427%
CCCN(C)C[C@H]1Oc2ncc(-c3cccnc3)cc2C(=O)N([C@@H](C)CO)C[C@@H]1C -0.329%
O=C(NCc1ccc(F)cc1)[C@@H]1[C@@H](CO)[C@@H]2Cn3c(cccc3=O)[C@@H]2N1C(=O)c1cccnc1 -0.929%
